Screening data (PubChem BioAssay)
A selection: hits, their analogues and other compounds. The true share with any hit is near 1.5%.
S1P4 antagonist: S1P4 receptor antagonists, primary screen, cell-based. Sphingosine 1-phosphate receptor 4 (Homo sapiens), O95977. S1P4-expressing cells, antagonist mode, reporter read-out. inhibition, % at 4.98 µM. actives 0.26% (n = 220,000); in the data active = inhibition above about 29%
Target sequence (O95977 whole entry, looked up): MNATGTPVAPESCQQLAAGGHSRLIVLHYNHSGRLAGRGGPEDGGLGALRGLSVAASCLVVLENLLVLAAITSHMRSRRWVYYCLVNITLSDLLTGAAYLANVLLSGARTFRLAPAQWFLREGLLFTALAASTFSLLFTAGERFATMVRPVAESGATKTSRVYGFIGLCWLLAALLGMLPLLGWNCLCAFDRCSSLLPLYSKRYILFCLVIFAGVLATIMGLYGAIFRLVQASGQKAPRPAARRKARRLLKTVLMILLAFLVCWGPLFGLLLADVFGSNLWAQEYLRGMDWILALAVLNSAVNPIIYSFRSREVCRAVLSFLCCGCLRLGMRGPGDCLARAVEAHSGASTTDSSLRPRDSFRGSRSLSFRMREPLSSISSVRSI
Dynein cargo inh: inhibitors of GR-EGFP nuclear translocation, primary screen, dynein cargo transport inhibitor project, imaging, high-content, 3617.4 mouse cells; test concentration mostly 20 µM; stimulated with dexamethasone, 1 µM; hits give low values; z-score, hits read low; actives 0.47% (n = 220,000);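 active = plate z-score of nuclear minus cytoplasmic receptor signal below a set negative limit, without overly bright fluorescence or cell loss, cut at about -3.5 in these data, passing the limit was not always enough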;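 note: z-score of nuclear minus cytoplasmic ring GR-EGFP intensity difference per well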
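Buffer or medium: tet-free medium with charcoal-stripped serum / Also added: dexamethasone agonist, 1.0 µM final, for 30 min / Timing: induction 48 h, compound 1 h, agonist 30 min / Measured by: high-content fluorescence imaging after fixation / Read-out: nuclear-to-cytoplasmic GR-EGFP distribution per well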
Tb hexokinase: Trypanosoma brucei hexokinase 1 inhibitors, primary screen, biochemical, G6PDH-coupled NADH absorbance, MLSCN library; recombinant TbHK1, G6PDH-coupled NADH A340; actives 0.11% (n = 220,000); AID 1430, 2008; inhibition, % at 10 µM; hexokinase 1 [Trypanosoma brucei];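 active = inhibition of 50% or more in the single-dose primary screen; inactive = inhibition below 50%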
S1P4 agonist: S1P4 receptor agonists, primary screen, cell-based | S1P4-expressing cell line, agonist reporter assay | activation, % at 4.98 µM | AID 1509, 2009 | Sphingosine 1-phosphate receptor 4 (Homo sapiens), O95977 | actives 0.35% (n = 220,000); in the data active = activation above about 11%
TNF death inh: inhibitors of TNF-alpha triggered necroptosis, primary screen, cell-based, Jurkat FADD-/-, single concentration | Jurkat FADD-/- TNF necroptosis rescue, ATP luminescence, 24 h; 0 = TNF only, 100 = no-TNF cells | activation (protection from cell death), % at 10 µM | actives 0.068% (n = 220,000);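 active = activation, meaning protection from cell death, of at least 50% relative to plate controls; inactive = activation below 50%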;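 note: necroptosis triggered by 40 ng/mL TNF-alpha added together with compound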
L929 necroptosis: inhibitors of zVAD-triggered necroptosis, primary screen, L929 cells. L929 zVAD necroptosis rescue, ATP luminescence, 24 h; with zVAD 60 µM. viability rescue, % at 10 µM. actives 0.38% (n = 220,000);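 active = activation, scaled between plate controls, above about 75%, limit read from the data; inactive = activation under that limit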
Dynein confirm: dynein cargo transport inhibitors, GR-EGFP translocation, confirmation, imaging, high-content imaging, GR-EGFP cells; calls only at 20 µM; shares compounds with Dynein cargo inh; actives 69% (n = 1,000); 3617.4 GR-EGFP nuclear translocation imaging, dexamethasone-induced;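 active = inhibition of receptor movement into the nucleus at or above a set limit in both runs, with normal cell brightness and cell count; inconclusive = limit reached in only one run, brightness and count normal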;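 note: dexamethasone at 1 µM final in well for 30 min; nuclear minus cytoplasmic GR-EGFP mean intensity difference in channel 2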
Each line names hits and unclear results; the compound was inactive in the other large screens (follow-up assays come after a bar, where shown).

N#C/C(C(=O)c1ccccc1)=C1/SC=C(N)N1c1ccccc1	none | Dynein confirm inactive
Cc1c(NS(=O)(=O)c2ccc(NCCN3CCOCC3)c([N+](=O)[O-])c2)c(=O)n(-c2ccccc2)n1C	none
COc1ccccc1-[n+]1c(C)cc(/C=C2\Sc3ccccc3N2C)cc1C	none | Dynein confirm active
COc1ccc(OC)c(NC(=O)CSc2ccc3nnc(-c4cccnc4)n3n2)c1	none
Nc1cccc2c1C(=O)N(C(=O)/C=C/c1ccc(F)cc1)C2=O	Dynein cargo inh -4.67 | Dynein confirm active
COc1ccc(OC)c(CCNC(=O)Cn2sc3nc(C)cc(C)c3c2=O)c1	Dynein cargo inh -4.13 | Dynein confirm active
Cc1ccc(C(=O)/C=C/c2ccccc2)o1	Dynein cargo inh -3.73 | Dynein confirm inconclusive
O=C(c1ccc(S(=O)(=O)Cc2cc(F)ccc2F)c([N+](=O)[O-])c1)N1CCCC1	Dynein cargo inh -4.61 | Dynein confirm active
COc1ccc(-n2c(C)cc(C(=O)CN3C(=O)c4ccccc4C3=O)c2C)cc1	none
Cc1ccc(C2=NN=C(NC(=O)C(F)(F)F)SC2)cc1	none
O=C1C=C(NC2=CC3OC(c4ccccc4)OCC3OC2=O)CCC1 (configuration not stated)	Dynein cargo inh -4.4 | Dynein confirm active
CN(C(=O)Nc1cnc2ccccc2c1)c1ccccc1	none
N#CC(C#N)=C1C=CC=CN1/C(=C\c1ccco1)C(=O)c1ccc(Br)cc1	Dynein cargo inh -4.79, TNF death inh 61.9 | Dynein confirm active
CC(=O)Nc1ccc(OS(=O)(=O)c2cc(Cl)ccc2C)cc1	none
O=C(O)c1cc2c([nH]c1=O)CCCC2	none
COc1cc(/C=N/Nc2ccccc2)ccc1OC(=O)c1cccs1	none
Cc1ccc(C(=O)/C=C/c2ccc(-c3ccccc3[N+](=O)[O-])o2)cc1	none
Cn1cnnc1Sc1nc([N+](=O)[O-])nn1C	none
CC(C)C(=O)NS(=O)(=O)c1ccc(NS(C)(=O)=O)cc1	none
O=[N+]([O-])c1ccc(Sc2ncccn2)c([N+](=O)[O-])c1	Dynein cargo inh -4.84 | Dynein confirm inactive
CCC1=C(OC(=O)N(CC)CC)N2C(=O)OC(=NCC3CC3)[C@]2(Cc2ccccc2)[C@H]2C1=CC[C@H]1C(=O)N(c3ccccc3)C(=O)[C@H]12	none (no result: S1P4 antagonist, S1P4 agonist)
CCN(CC)Cc1cc(O)c(CN(CC)CC)cc1O	Dynein cargo inh -4.88 | Dynein confirm active
c1cncc(-c2nc(-c3ccco3)cs2)c1	Dynein cargo inh -4.54 | Dynein confirm inactive
CCn1nc(C)cc1C(=O)n1nc(C)c(Sc2ncccn2)c1C	none
CCS(=O)(=O)c1ccc2c(c1)N(S(C)(=O)=O)CC(C(=O)NCc1ccccc1OC)O2 (configuration not stated)	none
CCSc1nc2ccccc2n1CC(N)=O	none
Cc1nn(C(C)C(=O)NCc2ccco2)c(C)c1[N+](=O)[O-] (configuration not stated)	none
CCN1C(=O)/C(=C/C=C2/Sc3ccccc3N2CCO)SC1=S	none
Cc1ccc(C(=O)N2CCN(S(=O)(=O)c3ccc(C)c([N+](=O)[O-])c3)C2)cc1	none
O=C(NC(NC(=S)Nc1ccc(Cl)cc1Cl)C(Cl)(Cl)Cl)c1cccc([N+](=O)[O-])c1 (configuration not stated)	none
CC1=NOC(=O)/C1=C\c1ccc(-c2ccccc2Br)o1	Dynein cargo inh -3.7 | Dynein confirm active
O=c1c(Cl)c(NCCCO)cnn1-c1nc2ccccc2[nH]1	Dynein cargo inh -4.23 | Dynein confirm active
CCn1nc(C)cc1C(=O)Sc1cccc(Cl)c1	Dynein cargo inh -3.51 | Dynein confirm active
Cc1nn(C)c(C(=O)Sc2cccc(Cl)c2)c1[N+](=O)[O-]	Dynein cargo inh -3.95 | Dynein confirm active
NS(=O)(=O)c1ccc(N/N=C/c2cn(-c3ccccc3)nc2-c2cccs2)cc1	none
COCCCn1c(O)c(/C=C2\N=C(C#N)C(=Nc3ccc(C)cc3)O2)sc1=S	none | Dynein confirm active
COc1cc2c(cc1OC)C(Cc1ccc(O)cc1)N(C)CC2 (configuration not stated)	Dynein cargo inh -4.7 (no result: L929 necroptosis) | Dynein confirm inactive
O=C1NC(=S)N/C1=C\c1ccc(Oc2ccc(C(F)(F)F)cc2[N+](=O)[O-])c(Cl)c1	none
O=C(CCCCCNc1nc(=S)[nH]c2ccccc12)NCCC1=CCCCC1	none
COc1cccc(C(=O)N2CCOCC2)c1	none
COc1cc(/C=C/C(=O)c2ccc(C)c([N+](=O)[O-])c2)cc(OC)c1O	Dynein cargo inh -3.8 | Dynein confirm inconclusive
Cc1cc(-n2c(C)cc(C(=O)CCl)c2C)no1	Dynein cargo inh -7.33 | Dynein confirm active
O=C(Cc1ccsc1)Nc1ccc(S(=O)(=O)C(F)F)cc1	none
CCc1ccc(NC(=O)Cn2c3[n+](c4c(F)c(F)ccc42)CCCCC3)cc1	none
O=[N+]([O-])c1ccc(Sc2nccn2Cc2ccccc2)c([N+](=O)[O-])c1	Dynein cargo inh -4.57 | Dynein confirm active
COc1ccc(S(=O)(=O)Nc2ccc(O)c3ccccc23)cc1	Dynein cargo inh -3.7 | Dynein confirm inactive
COc1cc(C(=O)Sc2ccc(C)cc2)cc(OC)c1OC	Dynein cargo inh -4.42 | Dynein confirm active
N#C/C(=C(/O)C(Cl)(Cl)Cl)c1nc2ccccc2[nH]1	none
Cc1ccc(/C=C2/C(=O)ON=C2c2ccccc2)o1	Dynein cargo inh -6 | Dynein confirm active
Cc1csc(SCC(=O)NC(=O)NC(C)(C)C)n1	none
Cc1ccc(/C=C/C(=O)NCC2COc3ccccc3O2)o1 (configuration not stated)	Dynein cargo inh -6.6 | Dynein confirm active
CC1=NOC(=O)/C1=C\c1ccc(-c2cccc(Cl)c2)o1	none
COc1cc(/C=C/C(=O)c2ccc(NS(=O)(=O)c3ccc(C)cc3)cc2)ccc1OC(F)F	none
COc1ccc(NC(=O)CCc2nc3ccccc3s2)c(OC)c1	Dynein cargo inh -5.7 | Dynein confirm inactive
CCCn1nc([N+](=O)[O-])c(C(C#N)c2nc3ccccc3s2)c(Cl)c1=O (configuration not stated)	Dynein cargo inh -5.07 | Dynein confirm active
